Laboratory results: ChEMBL document CHEMBL3792381, “Amine-free melanin-concentrating hormone receptor 1 antagonists: Novel 1-(1H-benzimidazol-6-yl)pyridin-2(1H)-one derivatives and design to avoid CYP3A4 time-dependent inhibition” (Bioorg Med Chem, 2016)
Values after ≈ are worked out from the molar mass of the structure shown. Active and inactive are the calls of the source. The rule behind the calls is not given here.

Legend:
[1] = Oral bioavailability in Sprague-Dawley rat plasma at 1 mg/kg administered through cassette dosing by LC/MS/MS analysis; assay type: ADME, organism-based
In short: (§1)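 Male SD rats (eight weeks old), fed, cassette-dosed iv at 0.1 mg/kg or orally at 1 mg/kg as a suspension in 0.5% methylcellulose; n = 3. Plasma obtained by centrifugation of blood, deproteinized with acetonitrile, and measured by LC/MS/MS. AUC covers 0–8 h. Bioavailability, total clearance and Vss are derived from the iv and po data.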

[2] = target: T1, Melanin-concentrating hormone receptor 1 (Homo sapiens, UniProt Q99705); experiment: Antagonist activity at human MCHR1 expressed in CHO cells assessed as change in MCH(4 to 19)-stimulated Ca2+ concentration by Ca2+ mobilization assay; assay type: functional, cell-based
T1 sequence (Q99705 whole entry): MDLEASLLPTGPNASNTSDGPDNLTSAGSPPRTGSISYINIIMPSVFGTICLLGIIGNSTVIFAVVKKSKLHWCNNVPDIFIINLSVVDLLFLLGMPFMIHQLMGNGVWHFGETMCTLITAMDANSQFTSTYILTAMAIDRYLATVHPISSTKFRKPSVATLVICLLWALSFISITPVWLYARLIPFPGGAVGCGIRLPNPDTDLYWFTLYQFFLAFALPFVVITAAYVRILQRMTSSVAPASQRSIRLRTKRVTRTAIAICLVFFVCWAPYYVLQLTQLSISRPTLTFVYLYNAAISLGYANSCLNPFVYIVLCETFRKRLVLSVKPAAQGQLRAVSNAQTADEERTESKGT
In short: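 CHO dhfr− cells stably transfected with human MCHR1 (clone 4), seeded at 20000 cells/well and cultured about 24 h. Loaded with Fluo4 calcium dye for 30 min at 37 °C. Test compound in 10 mM HEPES pH 7.4 buffer with 0.1% BSA added, then MCH(4–19) at 2 nM final. Fluorescence read every 2 s; inhibition rate (%) taken relative to ligand-alone and DMSO-alone wells.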

[3] = Total clearance in Sprague-Dawley rat plasma at 0.1 mg/kg, iv administered through cassette dosing by LC/MS/MS analysis; assay type: ADME, organism-based; in short: as §1
[4] = Volume of distribution in steady state in Sprague-Dawley rat plasma at 0.1 mg/kg, iv administered through cassette dosing by LC/MS/MS analysis; assay type: ADME, organism-based; conditions: read-out: Vdss; in short: as §1
[5] = Cmax in Sprague-Dawley rat at 1 mg/kg, po administered through cassette dosing by LC/MS/MS analysis; assay type: ADME, organism-based; design: dose 1 mg/kg, route oral; conditions: in vivo; in short: as §1
[6] = Tmax in Sprague-Dawley rat plasma at 1 mg/kg, po administered through cassette dosing by LC/MS/MS analysis; assay type: ADME, organism-based; in short: as §1
[7] = AUC( 0 to 8 hrs) Sprague-Dawley rat plasma at 1 mg/kg, po administered through cassette dosing by LC/MS/MS analysis; assay type: ADME, organism-based; design: dose 1 mg/kg, time < 8 hr, route oral; in short: as §1
[8] = system: Rattus norvegicus; experiment: Anorectic effect in DIO-F344/Jcl rat assessed as inhibition of food intake at 3 mg/kg, po administered 2 hrs before onset of dark period for 2 days; assay type: functional; design: scale not given: the % may be the effect or the level left
In short: (§2)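 Male DIO-F344/Jcl rats, 45 weeks old, on high-fat diet from 5 weeks of age, singly housed on powdered high-fat diet and habituated to oral dosing with tap water. Grouped by day-0 food intake and body weight. Dosed orally once daily, suspended in 0.5% methylcellulose at 2 mL/kg, 2 h before dark onset, for 2 days; n = 6. Cumulative 2-day food intake is expressed relative to the vehicle group.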

[9] = system: Rattus norvegicus; experiment: Anorectic effect in DIO-F344/Jcl rat assessed as inhibition of food intake at 10 mg/kg, po administered 2 hrs before onset of dark period for 2 days; assay type: functional; design: scale not given: the % may be the effect or the level left; in short: as §2
[10] = system: Rattus norvegicus; experiment: Anorectic effect in orally dosed DIO-F344/Jcl rat assessed as inhibition of food intake administered 2 hrs before onset of dark period for 2 days; assay type: functional, organism-based; in short: as §2
[11] = system: Rattus norvegicus; experiment: Antiobesity activity in DIO-F344/Jcl rat assessed as reduction in body weight at 3 mg/kg, po dosed for 2 weeks and measured every 2 or 3 days relative to vehicle control; assay type: functional; design: scale not given: the % may be the effect or the level left
In short: (§3)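 DIO-F344 rats, 41 weeks old, habituated and grouped as for the 2-day study. Dosed orally once daily for 2 weeks in 0.5% methylcellulose at 2 mL/kg, 1–3 h before dark onset, after weighing; n = 5 or 6. Food intake measured every 2 or 3 days; body weight change expressed as percent of initial weight; sibutramine was the positive control.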

[12] = system: Rattus norvegicus; experiment: Antiobesity activity in DIO-F344/Jcl rat assessed as reduction in body weight at 10 mg/kg, po dosed for 2 weeks and measured every 2 or 3 days relative to vehicle control; assay type: functional; design: scale not given: the % may be the effect or the level left; in short: as §3
[13] = system: Rattus norvegicus; experiment: Anorectic effect in DIO-F344/Jcl rat assessed as cumulative food intake at 3 mg/kg, po dosed for 2 weeks and measured every 2 or 3 days relative to vehicle control; assay type: functional; in short: as §3
[14] = system: Rattus norvegicus; experiment: Anorectic effect in DIO-F344/Jcl rat assessed as cumulative food intake at 10 mg/kg, po dosed for 2 weeks and measured every 2 or 3 days relative to vehicle control; assay type: functional; in short: as §3
[15] = Solubility of compound at pH 6.8; assay type: physicochemical; conditions: buffer
[16] = system: Plasma; experiment: Free plasma concentration in DIO-F344/Jcl rat at 10 mg/kg, po; assay type: ADME, organism-based; conditions: in vivo
In short: (§4)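 Trough plasma concentration taken in the 2-week repeated oral dosing study in DIO-F344 rats. Unbound concentration obtained from total concentration and the unbound fraction in DIO rat plasma.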

[17] = Fraction unbound in po dosed DIO-F344/Jcl rat plasma; assay type: ADME, organism-based
[18] = system: Rattus norvegicus; experiment: Trough plasma concentration in DIO-F344/Jcl rat at 10 mg/kg, po; assay type: ADME, organism-based; conditions: in vivo, read-out: Cmin; in short: as §4
[19] = Ratio of drug level in brain to plasma in po dosed DIO-F344/Jcl rat; assay type: ADME, organism-based; conditions: brain and plasma, read-out: BPR
[20] = system: Mus musculus; experiment: Antiobesity activity in MCHR1-deficient mouse assessed as reduction in body weight at 10 and 30 mg/kg, po dosed for 3 days; assay type: functional, organism-based
In short: (§5)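 Male MCHR1-deficient and wild-type littermate mice, 27 weeks old, on high-fat diet from 7 weeks of age, housed individually and acclimated to tap-water dosing. Grouped by food intake from day −4 to day −1 and by day −1 body weight. Dosed orally once daily for 3 days in 0.5% methylcellulose at 10 mL/kg; n = 6. Body weight change and cumulative food intake measured over the 3 days.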

[21] = system: Mus musculus; experiment: Antiobesity activity in wild-type litter mate mouse assessed as reduction in body weight at 10 and 30 mg/kg, po dosed for 3 days; assay type: functional, organism-based; in short: as §5
[22] = system: Mus musculus; experiment: Anorectic effect in MCHR1-deficient mouse assessed as reduction in food intake at 10 and 30 mg/kg, po dosed for 3 days; assay type: functional, organism-based; in short: as §5
[23] = system: Brain; experiment: Drug uptake in po dosed DIO-F344/Jcl rat brain; assay type: ADME, organism-based; conditions: in vivo
[24] = target: T1, Melanin-concentrating hormone receptor 1; experiment: Displacement of [125I]-MCH(4 to 19) from human MCHR1 expressed in CHO cell membranes after 1 hr by liquid scintillation counting
In short: (§6)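 Membranes from CHO cells stably expressing human or rat MCHR1, prepared by homogenization and 100,000×g centrifugation, in 20 mM Tris-HCl pH 7.5 with 5 mM EDTA and protease inhibitors. Incubated with test compound and [125I]-MCH(4–19) for 1 h at room temperature. Filtered on PEI-treated GF/C filters and counted by scintillation. Nonspecific binding defined with cold MCH(1–19). IC50 from duplicate experiment.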

[25] = target: Melanin-concentrating hormone receptor 1 (Rattus norvegicus, UniProt P97639); experiment: Displacement of [125I]-MCH(4-19) from rat MCHR1 expressed in CHO cell membranes after 1 hr by liquid scintillation counting; in short: as §6
Melanin-concentrating hormone receptor 1 (Rattus norvegicus, UniProt P97639), sequence (P97639 whole entry): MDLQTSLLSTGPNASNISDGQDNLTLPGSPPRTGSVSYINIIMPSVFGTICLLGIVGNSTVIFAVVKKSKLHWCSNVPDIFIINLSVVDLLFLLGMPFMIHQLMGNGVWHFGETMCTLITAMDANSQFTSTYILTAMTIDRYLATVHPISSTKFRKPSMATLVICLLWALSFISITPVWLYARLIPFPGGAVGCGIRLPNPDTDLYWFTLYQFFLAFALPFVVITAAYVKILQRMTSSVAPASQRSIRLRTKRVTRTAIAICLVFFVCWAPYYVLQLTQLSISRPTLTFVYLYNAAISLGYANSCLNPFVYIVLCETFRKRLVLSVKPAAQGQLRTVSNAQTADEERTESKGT

[26] = target: CYP3A4 (Homo sapiens, UniProt P08684); experiment: Time dependent inhibition of CYP3A4 in human liver microsomes assessed as conversion of testosterone to 6beta-hydroxytestosterone by measuring remaining activity at 30 uM by UPLC analysis in presence of NADPH generating system; assay type: ADME; conditions: read-out: Activity
CYP3A4, sequence (P08684 whole entry): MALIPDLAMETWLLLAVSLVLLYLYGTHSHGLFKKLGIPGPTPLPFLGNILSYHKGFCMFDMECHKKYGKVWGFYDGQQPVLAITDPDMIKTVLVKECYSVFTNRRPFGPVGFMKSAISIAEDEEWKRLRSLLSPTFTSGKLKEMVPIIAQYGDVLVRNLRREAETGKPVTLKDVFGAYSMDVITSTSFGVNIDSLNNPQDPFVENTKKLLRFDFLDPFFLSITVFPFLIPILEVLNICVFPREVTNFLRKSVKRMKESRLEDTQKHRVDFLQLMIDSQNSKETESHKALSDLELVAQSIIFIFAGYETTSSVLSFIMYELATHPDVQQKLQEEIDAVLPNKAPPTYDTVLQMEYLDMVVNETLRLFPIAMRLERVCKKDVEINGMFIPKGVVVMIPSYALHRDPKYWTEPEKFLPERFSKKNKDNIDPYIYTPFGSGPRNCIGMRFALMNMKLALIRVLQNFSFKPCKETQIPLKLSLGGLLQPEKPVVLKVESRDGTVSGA
In short: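 Single-point assay: test compound at 30 µM preincubated with human liver microsomes at 37 °C in phosphate buffer pH 7.4 with an NADPH-generating system. Residual CYP3A4 activity then measured as testosterone 6β-hydroxylation by UPLC. Percent remaining = activity with preincubation (% of DMSO control) over activity without preincubation; n = 2.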

For `Cn1c(C2CC2)nc2ccc(-n3ccc(OCc4ccc(Cl)s4)cc3=O)cc21`, the bioavailability [1] was 23%, the IC50 [2] was 24 nM and the clearance [3] was 7.5 mL/min/kg. For the same compound, the Vd [4] was 0.92 L/kg, the Cmax [5] was 165 ng/mL and the Tmax [6] was 1 h. The AUC(0-t) at 8 h [7] was 515 ng·h/mL, the Activity [8] was 11.6% and the Activity [9] was 36.5%. For the same compound, the Activity [10] was “Dose-dependent effect”, the Activity [11] was 2.2% and the Activity [12] was 4.1%. It also gave an Activity [13] of 11.6%, an Activity [14] of 20.9% and a solubility [15] of 2.3 µg/mL (≈ 5.58 µM). The “Cp(f)” value [16] was 15.8 nM, the fraction unbound [17] was 0.02 and the concentration [18] was 790 nM. For the same compound, the Kp [19] was 0.5, the Activity [20] was “inactive” and the Activity [21] was “Dose-dependent effect”. For the same compound, the Activity [22] was “Dose-dependent effect”, the Drug uptake [23] was “Active” and the IC50 [24] was 19 nM. The IC50 [25] was 11 nM and the activity at 30 µM [26] was 83%.
